Data: ChEMBL document CHEMBL3102784, “Salicylanilide diethyl phosphates: synthesis, antimicrobial activity and cytotoxicity” (Bioorg Med Chem, 2014)
In brackets after ≈: the same amount, converted by molar mass. Activity calls are given as the source filed them. The rule behind the calls is not given here.

How the values were obtained:
[1] = system: Staphylococcus epidermidis; experiment: Antibacterial activity against Staphylococcus epidermidis H 6966/08 after 48 hrs by broth microdilution method; type: functional; settings: H 6966/08, 48 h
How it was run: (§1)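 Broth microdilution in Mueller–Hinton broth, compounds dissolved in DMSO, tested over a dilution series from 500 downward. MIC taken as ≥95% growth reduction (IC95) versus drug-free control. Benzylpenicillin comparator. Readings at 24 and 48 h.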

Aspergillus fumigatus [2] = experiment: Antifungal activity against Aspergillus fumigatus 231 after 48 hrs by broth microdilution method; type: functional; settings: Aspergillus fumigatus, 231, 48 h
How it was run: (§2)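 Broth microdilution in RPMI 1640 with glutamine, fluconazole as reference. For yeasts, MIC is ≥80% growth reduction (IC80) versus control. For filamentous fungi, the value is expressed as IC50. Readings at 24 and 48 h.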

Enterococcus sp. = experiment: Antibacterial activity against Enterococcus sp. J 14365/08 at 500 micromol/L after 24 to 48 hrs by broth microdilution method; type: functional, organism-based; how it was run: as §1
[3] = system: Mycobacterium tuberculosis; experiment: Antimycobacterial activity against Mycobacterium tuberculosis H37Rv My 331/88 after 21 days; type: functional; settings: H37Rv My 331/88, 504 h
How it was run: (§3)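 Micromethod MIC in Šula's semisynthetic medium at 37 °C. Compounds added in DMSO at 1000 down to 0.032 µmol/L. Isoniazid standard in sterile water at 0.5–250 µmol/L. Inocula: H37Rv 10^3, M. avium 10^5, M. kansasii 10^4. Read at 14 and 21 d, plus 7 d for M. kansasii.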

Staphylococcus aureus [4] = experiment: Antibacterial activity against methicillin-resistant Staphylococcus aureus H 5996/08 after 24 hrs by broth microdilution method; type: functional; settings: H 5996/08, 24 h; how it was run: as §1
Mycobacterium kansasii [5] = experiment: Antimycobacterial activity against Mycobacterium kansasii My 235/80 after 21 days; type: functional; settings: My 235/80, 504 h; how it was run: as §3
Aspergillus fumigatus [6] = experiment: Antifungal activity against Aspergillus fumigatus 231 after 24 hrs by broth microdilution method; type: functional; settings: Aspergillus fumigatus, 231, 24 h; how it was run: as §2
HepG2 = experiment: Cytotoxicity against human HepG2 cells after 24 hrs by CellTiter assay; type: cell-based; settings: HepG2, 24 h
How it was run: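 HepG2 cells (passage 27–33) in MEM with 10% FBS, L-glutamine and NEAA, seeded at 1×10^4 per well. Treated next day with compounds at 0.1–100 µM (or 0.1–25 µmol/L), triplicates, <1% DMSO, for 24 h at 37 °C, 5% CO2. MTS reagent added for 2 h, absorbance read at 490 nm. IC50 taken against untreated (100%) and 10% DMSO (0%) controls.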

Mycobacterium kansasii [7] = experiment: Antimycobacterial activity against Mycobacterium kansasii 6509/96 after 21 days; type: functional; settings: 6509/96, 504 h; how it was run: as §3
Klebsiella pneumoniae [8] = experiment: Antibacterial activity against Klebsiella pneumoniae D 11750/08 at 500 micromol/L after 24 to 48 hrs by broth microdilution method; type: functional, organism-based; how it was run: as §1
[9] = system: Trichophyton mentagrophytes; experiment: Antifungal activity against Trichophyton mentagrophytes 445 after 72 hrs by broth microdilution method; type: functional; settings: Trichophyton mentagrophytes, 445, 72 h
How it was run: (§4)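 Filamentous dermatophyte tested by broth microdilution in RPMI 1640 with glutamine, fluconazole as reference. Value expressed as IC50 relative to growth control. Read at 72 and 120 h.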

[10] = system: Staphylococcus epidermidis; experiment: Antibacterial activity against Staphylococcus epidermidis H 6966/08 after 24 hrs by broth microdilution method; type: functional; settings: H 6966/08, 24 h; how it was run: as §1
Mycobacterium avium [11] = experiment: Antimycobacterial activity against isoniazid, rifampicin, ethambutol and ofloxacin-resistant Mycobacterium avium My 330/88 after 14 days; type: functional; settings: My 330/88, 336 h; how it was run: as §3
Trichosporon asahii [12] = experiment: Antifungal activity against Trichosporon asahii 1188 after 48 hrs by broth microdilution method; type: functional; settings: Trichosporon asahii, 1188, 48 h; how it was run: as §2
Candida tropicalis = experiment: Antifungal activity against Candida tropicalis 156 at 500 micromol/L after 24 to 48 hrs by broth microdilution method; type: functional, organism-based; how it was run: as §2
[13] = system: Trichophyton mentagrophytes; experiment: Antifungal activity against Trichophyton mentagrophytes 445 after 120 hrs by broth microdilution method; type: functional; settings: Trichophyton mentagrophytes, 445, 120 h; how it was run: as §4
Candida albicans [14] = experiment: Antifungal activity against Candida albicans ATCC 44859 after 48 hrs by broth microdilution method; type: functional; settings: ATCC 44859, 48 h; how it was run: as §2
Trichosporon asahii [15] = experiment: Antifungal activity against Trichosporon asahii 1188 after 24 hrs by broth microdilution method; type: functional; settings: Trichosporon asahii, 1188, 24 h; how it was run: as §2
Lichtheimia corymbifera [16] = experiment: Antifungal activity against Absidia corymbifera 272 after 24 hrs by broth microdilution method; type: functional; settings: Lichtheimia corymbifera, 272, 24 h; how it was run: as §2
Mycobacterium kansasii [17] = experiment: Antimycobacterial activity against Mycobacterium kansasii 6509/96 after 7 days; type: functional; settings: 6509/96, 168 h; how it was run: as §3
Mycobacterium kansasii [18] = experiment: Antimycobacterial activity against Mycobacterium kansasii 6509/96 after 14 days; type: functional; settings: 6509/96, 336 h; how it was run: as §3
Mycobacterium kansasii [19] = experiment: Antimycobacterial activity against Mycobacterium kansasii My 235/80 after 7 days; type: functional; settings: My 235/80, 168 h; how it was run: as §3
Pseudomonas aeruginosa = experiment: Antibacterial activity against Pseudomonas aeruginosa CCM 1961 at 500 micromol/L after 24 to 48 hrs by broth microdilution method; type: functional, organism-based; how it was run: as §1
Mycobacterium kansasii [20] = experiment: Antimycobacterial activity against Mycobacterium kansasii My 235/80 after 14 days; type: functional; settings: My 235/80, 336 h; how it was run: as §3
Pichia kudriavzevii [21] = experiment: Antifungal activity against Candida krusei E28 after 24 hrs by broth microdilution method; type: functional; settings: E28, 24 h; how it was run: as §2
Nakaseomyces glabratus = experiment: Antifungal activity against Candida glabrata 20/I at 500 micromol/L after 24 to 48 hrs by broth microdilution method; type: functional, organism-based; how it was run: as §2
Klebsiella pneumoniae [22] = experiment: Antibacterial activity against ESBL-positive Klebsiella pneumoniae J 14368/08 at 500 micromol/L after 24 to 48 hrs by broth microdilution method; type: functional, organism-based; how it was run: as §1
Candida albicans [23] = experiment: Antifungal activity against Candida albicans ATCC 44859 after 24 hrs by broth microdilution method; type: functional; settings: ATCC 44859, 24 h; how it was run: as §2
Lichtheimia corymbifera [24] = experiment: Antifungal activity against Absidia corymbifera 272 after 48 hrs by broth microdilution method; type: functional; settings: Lichtheimia corymbifera, 272, 48 h; how it was run: as §2
Staphylococcus aureus [25] = experiment: Antibacterial activity against methicillin-resistant Staphylococcus aureus H 5996/08 after 48 hrs by broth microdilution method; type: functional; settings: H 5996/08, 48 h; how it was run: as §1
Staphylococcus aureus [26] = experiment: Antibacterial activity against Staphylococcus aureus CCM 4516/08 after 24 hrs by broth microdilution method; type: functional; settings: CCM 4516/08, 24 h; how it was run: as §1
Pichia kudriavzevii [27] = experiment: Antifungal activity against Candida krusei E28 after 48 hrs by broth microdilution method; type: functional; settings: E28, 48 h; how it was run: as §2
[28] = system: Mycobacterium tuberculosis; experiment: Antimycobacterial activity against Mycobacterium tuberculosis H37Rv My 331/88 after 14 days; type: functional; settings: H37Rv My 331/88, 336 h; how it was run: as §3
Mycobacterium avium [29] = experiment: Antimycobacterial activity against isoniazid, rifampicin, ethambutol and ofloxacin-resistant Mycobacterium avium My 330/88 after 21 days; type: functional; settings: My 330/88, 504 h; how it was run: as §3
Escherichia coli = experiment: Antibacterial activity against Escherichia coli CCM 4517 at 500 micromol/L after 24 to 48 hrs by broth microdilution method; type: functional, organism-based; how it was run: as §1
Staphylococcus aureus [30] = experiment: Antibacterial activity against Staphylococcus aureus CCM 4516/08 after 48 hrs by broth microdilution method; type: functional; settings: CCM 4516/08, 48 h; how it was run: as §1

SMILES: CCOP(=O)(OCC)Oc1cc(Cl)ccc1C(=O)Nc1cccc(Br)c1
- MIC95 [1]: 250 µM (≈ 116 µg/mL)
- MIC50 (Aspergillus fumigatus [2]): > 500 µM
- Activity (Enterococcus sp.): inactive
- MIC [3]: 4 µM (≈ 1.85 µg/mL)
- MIC95 (Staphylococcus aureus [4]): 250 µM (≈ 116 µg/mL)
- MIC (Mycobacterium kansasii [5]): 8 µM (≈ 3.7 µg/mL)
- MIC50 (Aspergillus fumigatus [6]): > 500 µM
- IC50 (HepG2): 8.07 µM
- MIC (Mycobacterium kansasii [7]): 8 µM (≈ 3.7 µg/mL)
- Activity (Klebsiella pneumoniae [8]): inactive
- MIC50 [9]: > 500 µM
- MIC95 [10]: 125 µM (≈ 57.8 µg/mL)
- MIC (Mycobacterium avium [11]): 16 µM (≈ 7.4 µg/mL)
- MIC80 (Trichosporon asahii [12]): > 500 µM
- Activity (Candida tropicalis): inactive
- MIC50 [13]: > 500 µM
- MIC80 (Candida albicans [14]): > 500 µM
- MIC80 (Trichosporon asahii [15]): > 500 µM
- MIC50 (Lichtheimia corymbifera [16]): > 500 µM
- MIC (Mycobacterium kansasii [17]): 8 µM (≈ 3.7 µg/mL)
- MIC (Mycobacterium kansasii [18]): 8 µM (≈ 3.7 µg/mL)
- MIC (Mycobacterium kansasii [19]): 4 µM (≈ 1.85 µg/mL)
- Activity (Pseudomonas aeruginosa): inactive
- MIC (Mycobacterium kansasii [20]): 8 µM (≈ 3.7 µg/mL)
- MIC80 (Pichia kudriavzevii [21]): > 500 µM
- Activity (Nakaseomyces glabratus): inactive
- Activity (Klebsiella pneumoniae [22]): inactive
- MIC80 (Candida albicans [23]): > 500 µM
- MIC50 (Lichtheimia corymbifera [24]): > 500 µM
- MIC95 (Staphylococcus aureus [25]): 500 µM (≈ 231 µg/mL)
- MIC95 (Staphylococcus aureus [26]): 125 µM (≈ 57.8 µg/mL)
- MIC80 (Pichia kudriavzevii [27]): > 500 µM
- MIC [28]: 4 µM (≈ 1.85 µg/mL)
- MIC (Mycobacterium avium [29]): 16 µM (≈ 7.4 µg/mL)
- Activity (Escherichia coli): inactive
- MIC95 (Staphylococcus aureus [30]): 500 µM (≈ 231 µg/mL)

SMILES: CCOP(=O)(OCC)Oc1cc(Cl)ccc1C(=O)Nc1ccc(Cl)c(Cl)c1
- MIC95 [1]: > 500 µM
- MIC50 (Aspergillus fumigatus [2]): > 500 µM
- Activity (Enterococcus sp.): inactive
- MIC [3]: 4 µM (≈ 1.81 µg/mL)
- MIC95 (Staphylococcus aureus [4]): 500 µM (≈ 226 µg/mL)
- MIC (Mycobacterium kansasii [5]): 4 µM (≈ 1.81 µg/mL)
- MIC50 (Aspergillus fumigatus [6]): > 500 µM
- IC50 (HepG2): 1.92 µM
- MIC (Mycobacterium kansasii [7]): 4 µM (≈ 1.81 µg/mL)
- Activity (Klebsiella pneumoniae [8]): inactive
- MIC50 [9]: 7.81 µM (≈ 3.54 µg/mL)
- MIC95 [10]: 250 µM (≈ 113 µg/mL)
- MIC (Mycobacterium avium [11]): 16 µM (≈ 7.24 µg/mL)
- MIC80 (Trichosporon asahii [12]): > 500 µM
- Activity (Candida tropicalis): inactive
- MIC50 [13]: 7.81 µM (≈ 3.54 µg/mL)
- MIC80 (Candida albicans [14]): > 500 µM
- MIC80 (Trichosporon asahii [15]): > 500 µM
- MIC50 (Lichtheimia corymbifera [16]): > 500 µM
- MIC (Mycobacterium kansasii [17]): 4 µM (≈ 1.81 µg/mL)
- MIC (Mycobacterium kansasii [18]): 4 µM (≈ 1.81 µg/mL)
- MIC (Mycobacterium kansasii [19]): 2 µM (≈ 0.905 µg/mL)
- Activity (Pseudomonas aeruginosa): inactive
- MIC (Mycobacterium kansasii [20]): 4 µM (≈ 1.81 µg/mL)
- MIC80 (Pichia kudriavzevii [21]): > 500 µM
- Activity (Nakaseomyces glabratus): inactive
- Activity (Klebsiella pneumoniae [22]): inactive
- MIC80 (Candida albicans [23]): > 500 µM
- MIC50 (Lichtheimia corymbifera [24]): > 500 µM
- MIC95 (Staphylococcus aureus [25]): > 500 µM
- MIC95 (Staphylococcus aureus [26]): 500 µM (≈ 226 µg/mL)
- MIC80 (Pichia kudriavzevii [27]): > 500 µM
- MIC [28]: 4 µM (≈ 1.81 µg/mL)
- MIC (Mycobacterium avium [29]): 16 µM (≈ 7.24 µg/mL)
- Activity (Escherichia coli): inactive
- MIC95 (Staphylococcus aureus [30]): > 500 µM
